Laboratory results reported in article PMC4076036 (Journal of Natural Products, 2014).

Legend:
tyrosinase [1] = molecular target: T1, tyrosinase (Mus musculus, UniProt P11344); assay: Tyrosinase activity in treated melan-a cells; format: cell-based; details: 60 μM, 3 days, 20 nM TPA; TPA alone 100%
T1 sequence (P11344 19-533): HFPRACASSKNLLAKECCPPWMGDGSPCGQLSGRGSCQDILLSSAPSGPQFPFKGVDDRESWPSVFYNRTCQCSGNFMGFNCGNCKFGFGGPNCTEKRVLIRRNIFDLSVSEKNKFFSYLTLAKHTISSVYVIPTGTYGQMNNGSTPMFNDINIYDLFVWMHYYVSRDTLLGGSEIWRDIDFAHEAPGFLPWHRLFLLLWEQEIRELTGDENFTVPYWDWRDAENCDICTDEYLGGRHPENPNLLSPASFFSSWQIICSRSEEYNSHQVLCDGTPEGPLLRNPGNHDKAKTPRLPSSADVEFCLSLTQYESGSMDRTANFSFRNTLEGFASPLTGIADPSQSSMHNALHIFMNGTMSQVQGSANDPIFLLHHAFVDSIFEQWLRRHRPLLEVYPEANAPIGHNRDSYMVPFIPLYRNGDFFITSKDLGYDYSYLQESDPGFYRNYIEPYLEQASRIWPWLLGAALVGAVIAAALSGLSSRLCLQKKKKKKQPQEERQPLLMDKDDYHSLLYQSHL

melan-a melanocytes [2] = assay: Confocal immunofluorescence microscopy of tyrosinase localization; format: cell-based, mouse
melan-a tyrosinase = molecular target: T2, melan-a tyrosinase (Mus musculus, UniProt P11344); format: biochemical; details: for type of tyrosinase inhibition: Lineweaver–Burk plot, L-DOPA
T2 sequence (P11344 19-533): T1 sequence (P11344 19-533)

tyrosinase/TRP-1 complex = assay: Co-immunoprecipitation with antibody against TRP-1; format: cell-based, mouse; details: 3 days, forskolin-supplemented medium
melan-a melanocytes [3] = assay: Sulforhodamine B cytotoxicity assay; format: cell-based, mouse; details: 3 days, with or without forskolin
Procedure, shortened: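 Melan-a cells in RPMI-1640 with 5% FBS and antibiotics were seeded at 20 000 cells/0.1 mL/well. They were exposed to the test compound for 72 h in medium with 20 nM TPA, 1 μM forskolin, or vehicle alone. Viability was read by the sulforhodamine B colorimetric assay. Values are mean ± SD of triplicate experiments.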

tyrosinase [4] = assay: Glycosylation analysis of tyrosinase; format: cell-based, mouse; details: forskolin-supplemented medium, Endo H digestion
MITF, tyrosinase, TRP-1 = format: cell-based, mouse; details: 1 day, forskolin-supplemented medium
Procedure, shortened: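 Melan-a cells were co-treated with 1 μM forskolin, with or without the test compound, for 1 day. Proteins were extracted in PhosphoSafe buffer, run on 10% SDS-PAGE, semidry-transferred to PVDF and blocked in 3% BSA. Blots were probed for tyrosinase, TRP-1, TRP-2, MITF and β-actin, then HRP secondary antibodies (1 h, room temperature). Detection was by ECL, with stripping before reprobing.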

tyrosinase activity (tyrosinase [1])	type of tyrosinase inhibition (melan-a tyrosinase)	reversibility of binding to tyrosinase (melan-a tyrosinase; tyrosinase mixed with compound 24 h prior to kinetic analysis)	colocalization of calnexin and tyrosinase (melan-a melanocytes [2]; 85 μM, 1 day, positive control)	Vmax (melan-a tyrosinase)	Compound	tyrosinase localization (calnexin/ER, Lamp-1/lysosome) (melan-a melanocytes [2]; 60 μM, 3 days)	tyrosinase co-immunoprecipitated with TRP-1 (tyrosinase/TRP-1 complex)	cytotoxic effect (melan-a melanocytes [3])	immature Endo H-sensitive form of tyrosinase (tyrosinase [4])	TRP-1 expression (MITF, tyrosinase, TRP-1)	expression of MITF (MITF, tyrosinase, TRP-1)	expression of tyrosinase (MITF, tyrosinase, TRP-1)	colocalization of tyrosinase and Lamp-1 (melan-a melanocytes [2]; 15 μM, 4 days)
65%	noncompetitive	likely reversible			OC[C@H]1O[C@@H](Oc2c(O)cc(O)cc2/C=C/c2ccc(O)cc2)[C@H](O)[C@@H](O)[C@@H]1O [Compound 1, 2,3,5,4′-Tetrahydroxystilbene-2-O-β-D-glucopyranoside]	no aberrant tyrosinase is trapped in the ER and lysosome	reduction of immunoprecipitated tyrosinase	did not exert any cytotoxic effect	No immature Endo H-sensitive form of tyrosinase was present	not prominent	suppressed	suppressed	
					CC(=O)[C@H]1CC[C@H]2[C@@H]3CCC4=CC(=O)CC[C@]4(C)[C@H]3CC[C@]12C [progesterone]								Colocalization of both tyrosinase and Lamp-1 were also observed
	noncompetitive		clearly colocalize to the ER	2.5 × 10^–4 ΔA490/s	Oc1ccc(/C=C/c2cc(O)cc(O)c2)cc1 [resveratrol, reference compound]								
